Results from ChEMBL document CHEMBL1687715, “Therapeutic activity of an anti-idiotypic antibody-derived killer peptide against influenza A virus experimental infection” (Antimicrob Agents Chemother, 2008).
Active and inactive are the calls of the source. No cut-off for these calls is given here.

Tests used:
Influenza A virus [1] = test: Antiviral activity against Influenza A virus/NWS/1933(H1N1) infected in BALB/c mouse assessed as reduction in mortality rate at 2 mg, ip administered once daily for 10 days and dosed 30 mins post infection relative to untreated control; assay type: functional, Influenza A virus (A/NWS/1933(H1N1))
In short: (§1)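 BALB/c males, 4 weeks old, about 20 g, 10 per group, randomised. Daily i.p. treatment (50 or 100 μg/mouse, or 2 mg/mouse) in 100 μl 0.9% NaCl, starting 30 min after intranasal challenge and repeated for the next 10 days. Placebo was diluent. Mortality rate ratio versus placebo was derived by proportional hazards regression, with 95% CI.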

Influenza A virus [2] = test: Antiviral activity against Influenza A virus/NWS/1933(H1N1) infected in BALB/c mouse assessed as survival rate at 2 mg, ip administered once daily for 10 days and dosed 30 mins post infection; assay type: functional, Influenza A virus (A/NWS/1933(H1N1))
In short: (§2)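 Male BALB/c mice, 4 weeks old, 10 per group. Given i.p. in 100 μl 0.9% NaCl once daily from 30 min post-challenge through the next 10 days; diluent for placebo. Survival was checked daily for 30 days, and day-30 survivors were counted as cured. Curves were compared by log-rank test. Four experiments were run.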

Influenza A virus [3] = test: microbe, parasite or virus in culture; assay type: functional; conditions: LLC-MK2, 6 h
Influenza A virus [4] = test: microbe, parasite or virus in culture; assay type: functional, organism-based; conditions: LLC-MK2, 24 h
Influenza A virus [5] = test: microbe, parasite or virus in culture; assay type: functional; conditions: LLC-MK2, 6 h; remark: listed apart in the source
LLC-MK2 [6] = test: Cytotoxicity against monkey LLC-MK2 cells assessed as effect on RNA synthesis at 4 ug/ml; assay type: cell-based, Macaca mulatta; conditions: rhesus monkey
In short: (§3)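 Uninfected confluent monolayers were exposed to 4 μg/ml or left untreated. Viability was assessed by dye exclusion and MTT assay. DNA and RNA synthesis were measured by 48 h labelling with 10 μCi/ml [3H]thymidine or [3H]uridine, followed by counting of trichloroacetic acid-insoluble radioactivity.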

Mus musculus [7] = test: Toxicity in Influenza A virus/NWS/1933(H1N1) infected in BALB/c mouse assessed as weight loss at 100 ug, ip administered once daily for 10 days and dosed 30 mins post infection; assay type: organism-based; conditions: in vivo
Influenza A virus [8] = test: Antiviral activity against Influenza A virus/NWS/1933(H1N1) infected in BALB/c mouse assessed as reduction in mortality rate at 50 ug, ip administered once daily for 10 days and dosed 30 mins post infection relative to untreated control; assay type: functional, organism-based; conditions: Influenza A virus (A/NWS/1933(H1N1)); in short: as §1
Influenza A virus [9] = test: microbe, parasite or virus in culture; assay type: functional; conditions: LLC-MK2, 8 h
Influenza A virus [10] = test: Antiviral activity against Influenza A virus/NWS/1933(H1N1) infected in BALB/c mouse assessed as survival rate at 50 ug, ip administered once daily for 10 days and dosed 30 mins post infection; assay type: functional, organism-based; conditions: Influenza A virus (A/NWS/1933(H1N1)); in short: as §2
Mus musculus [11] = test: Toxicity in Influenza A virus/NWS/1933(H1N1) infected in BALB/c mouse assessed as effect on motor activity at 100 ug, ip administered once daily for 10 days and dosed 30 mins post infection; assay type: organism-based; conditions: in vivo
Mus musculus [12] = test: Toxicity in Influenza A virus/NWS/1933(H1N1) infected BALB/c mouse assessed as incidence of mouse death at 100 ug, ip administered once daily for 10 days and dosed 30 mins post infection; assay type: organism-based; conditions: in vivo
Influenza A virus [13] = test: Antiviral activity against Influenza A virus/NWS/1933(H1N1) infected in BALB/c mouse assessed reduction in viral load in lung at 50 ug, ip measured after 6 days postinfection relative to untreated control; assay type: functional, organism-based; conditions: Influenza A virus (A/NWS/1933(H1N1))
In short: (§4)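 Groups of 5 infected BALB/c mice, dosed i.p. daily, were killed on day 6 p.i. Each lung was weighed and homogenised in RPMI 1640. Titre was by TCID50 on MDCK monolayers: 10-fold dilutions, eight wells each, 3 days, cytopathic effect scored. Expressed per gram of lung; five homogenates per group, mean ± SD.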

Influenza A virus [14] = test: microbe, parasite or virus in culture; assay type: functional; conditions: LLC-MK2, 4 h
Influenza A virus [15] = test: microbe, parasite or virus in culture; assay type: functional; conditions: LLC-MK2, 4 h; remark: listed apart in the source
Influenza A virus [16] = test: Antiviral activity against Influenza A virus/NWS/1933(H1N1) infected in BALB/c mouse assessed as reduction in mortality rate at 100 ug, ip administered once daily for 10 days and dosed 30 mins post infection relative to untreated control; assay type: functional, Influenza A virus (A/NWS/1933(H1N1)); in short: as §1
Influenza A virus [17] = test: microbe, parasite or virus in culture; assay type: functional; conditions: LLC-MK2, 8 h; remark: listed apart in the source
LLC-MK2 [18] = test: Cytotoxicity against monkey LLC-MK2 cells assessed as effect on cell viability at 4 ug/ml; assay type: cell-based, Macaca mulatta; conditions: rhesus monkey; in short: as §3
Influenza A virus [19] = test: Antiviral activity against Influenza A virus/parrot/Ulster/73(H7N1) infected in LLC-MK2 cells assessed as of reduction in optical density values at 4 ug/ml using human RBCs by hemadsorption assay; assay type: functional, organism-based; conditions: A/parrot/Ulster/73(H7N1), Erythrocyte
LLC-MK2 [20] = test: Cytotoxicity against monkey LLC-MK2 cells assessed as effect on DNA synthesis at 4 ug/ml; assay type: cell-based, Macaca mulatta; conditions: rhesus monkey; in short: as §3
Influenza A virus [21] = test: Antiviral activity against Influenza A virus/NWS/1933(H1N1) infected in BALB/c mouse assessed as survival rate at 100 ug, ip administered once daily for 10 days and dosed 30 mins post infection; assay type: functional, Influenza A virus (A/NWS/1933(H1N1)); in short: as §2
Influenza A virus [22] = test: Antiviral activity against Influenza A virus/parrot/Ulster/73(H7N1) infected in MDCK cells assessed as of reduction in optical density values at 4 ug/ml using human RBCs by hemadsorption assay; assay type: functional, organism-based; conditions: A/parrot/Ulster/73(H7N1), Erythrocyte
Influenza A virus [23] = test: microbe, parasite or virus in culture; assay type: functional; conditions: LLC-MK2, 8 h; remark: listed apart in the source
MDCK [24] = test: Cytotoxicity against MDCK cells assessed as effect on DNA synthesis at 4 ug/ml; assay type: cell-based, Canis lupus familiaris; conditions: dog; in short: as §3
MDCK [25] = test: Cytotoxicity against MDCK cells assessed as effect on RNA synthesis at 4 ug/ml; assay type: cell-based, Canis lupus familiaris; conditions: dog; in short: as §3
Influenza A virus [26] = test: Antiviral activity against Influenza A virus/NWS/1933(H1N1) infected in BALB/c mouse assessed reduction in viral load in lung at 100 ug, ip measured after 6 days postinfection relative to untreated control; assay type: functional, Influenza A virus (A/NWS/1933(H1N1)); in short: as §4
Influenza A virus [27] = test: microbe, parasite or virus in culture; assay type: functional; conditions: LLC-MK2, 6 h; remark: listed apart in the source
Influenza A virus [28] = test: microbe, parasite or virus in culture; assay type: functional; conditions: LLC-MK2, 6 h; remark: listed apart in the source
Influenza A virus [29] = test: microbe, parasite or virus in culture; assay type: functional; conditions: LLC-MK2, 8 h; remark: listed apart in the source
MDCK [30] = test: Cytotoxicity against MDCK cells assessed as effect on cell viability at 4 ug/ml; assay type: cell-based, Canis lupus familiaris; conditions: dog; in short: as §3
Influenza A virus [31] = test: microbe, parasite or virus in culture; assay type: functional; conditions: LLC-MK2, 2 h
Influenza A virus [32] = test: microbe, parasite or virus in culture; assay type: functional; conditions: LLC-MK2, 2 h; remark: listed apart in the source
Influenza A virus [33] = test: microbe, parasite or virus in culture; assay type: functional; conditions: LLC-MK2, 6 h; remark: listed apart in the source

## NC12CC3CC(CC(C3)C1)C2 [AMANTADINE]
Influenza A virus [1]
  inhibition (INH): 77%
Influenza A virus [2]
  Survival: 50%

## H-AKVTMTCSAS-OH
Influenza A virus [3]
  inhibition at 4 µg/mL: 49.7%
Influenza A virus [4]
  EC50: 2690 nM
Influenza A virus [5]
  inhibition at 4 µg/mL: 88.9%
LLC-MK2 [6]
  Activity: Non-toxic
Mus musculus [7]
  Activity: Non-toxic
Influenza A virus [8]
  Activity: inactive
Influenza A virus [9]
  inhibition at 4 µg/mL: 93.6%
Influenza A virus [10]
  Activity: inactive
Mus musculus [11]
  Activity: Non-toxic
Mus musculus [12]
  Activity: Non-toxic
Influenza A virus [13]
  Activity: Active
Influenza A virus [14]
  inhibition at 4 µg/mL: 62.4%
Influenza A virus [15]
  inhibition at 4 µg/mL: 45.1%
Influenza A virus [16]
  inhibition (INH): 72%
Influenza A virus [17]
  inhibition at 4 µg/mL: 71.2%
LLC-MK2 [18]
  Activity: Non-toxic
Influenza A virus [19]
  inhibition: Active
LLC-MK2 [20]
  Activity: Non-toxic
Influenza A virus [21]
  Survival: 50%
Influenza A virus [22]
  inhibition: Active
Influenza A virus [23]
  inhibition at 4 µg/mL: 26.8%
MDCK [24]
  Activity: Non-toxic
MDCK [25]
  Activity: Non-toxic
Influenza A virus [26]
  fold change (FC): 2
Influenza A virus [27]
  inhibition at 4 µg/mL: 76.9%
Influenza A virus [28]
  inhibition at 4 µg/mL: 86.1%
Influenza A virus [29]
  inhibition at 4 µg/mL: 46.5%
MDCK [30]
  Activity: Non-toxic
Influenza A virus [31]
  inhibition at 4 µg/mL: 59.1%
Influenza A virus [32]
  inhibition at 4 µg/mL: 96.3%
Influenza A virus [33]
  inhibition at 4 µg/mL: 65.2%
